The source of these data is ChEMBL document CHEMBL2177035, “Design and synthesis of dual modulators of soluble epoxide hydrolase and peroxisome proliferator-activated receptors” (J Med Chem, 2012).

Test [1] has as its target T1, Peroxisome proliferator-activated receptor alpha (Homo sapiens) (UniProt Q07869).
T1 sequence (whole entry): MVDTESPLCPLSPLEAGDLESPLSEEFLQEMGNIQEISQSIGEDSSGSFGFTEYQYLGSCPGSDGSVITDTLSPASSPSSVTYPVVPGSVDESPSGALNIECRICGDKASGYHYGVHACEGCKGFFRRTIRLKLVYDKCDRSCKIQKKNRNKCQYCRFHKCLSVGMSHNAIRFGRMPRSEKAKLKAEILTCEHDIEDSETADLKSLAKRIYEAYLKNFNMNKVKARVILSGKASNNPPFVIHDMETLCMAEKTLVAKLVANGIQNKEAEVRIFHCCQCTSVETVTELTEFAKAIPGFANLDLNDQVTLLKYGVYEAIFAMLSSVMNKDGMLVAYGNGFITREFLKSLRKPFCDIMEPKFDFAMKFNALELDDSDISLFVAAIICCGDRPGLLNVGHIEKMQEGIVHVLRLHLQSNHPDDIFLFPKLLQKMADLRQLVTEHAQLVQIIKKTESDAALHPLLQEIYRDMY
As to the kind of experiment: Transactivation of GAL4-fused human PPARalpha ligand binding domain transfected in african green monkey COS7 cells at 10 uM by luciferase reporter gene assay relative to GW7647. It counts as cell-based. To be noted: COS-7. An outline of the steps:
(§1)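 COS7 cells in DMEM/10% FCS at 37 °C, 5% CO2, plated 30000/well the day before. Lipofectamine LTX co-transfection of pFR-Luc, pRL-SV40 and Gal4–hPPAR-LBD (pFA-CMV) of the given subtype. After 5 h, switched to phenol red-free DMEM/10% FCS with 0.1% DMSO and compound; overnight incubation. Dual-Glo firefly/renilla luminescence, normalized to DMSO. Maximum effect compared with 1 μM reference agonist (GW7647 for α, L165,041 for δ). Triplicate wells, ≥3 independent runs.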

The target in test [2] is T2, Bifunctional epoxide hydrolase 2 (Homo sapiens, UniProt P34913).
T2 sequence (P34913 whole entry): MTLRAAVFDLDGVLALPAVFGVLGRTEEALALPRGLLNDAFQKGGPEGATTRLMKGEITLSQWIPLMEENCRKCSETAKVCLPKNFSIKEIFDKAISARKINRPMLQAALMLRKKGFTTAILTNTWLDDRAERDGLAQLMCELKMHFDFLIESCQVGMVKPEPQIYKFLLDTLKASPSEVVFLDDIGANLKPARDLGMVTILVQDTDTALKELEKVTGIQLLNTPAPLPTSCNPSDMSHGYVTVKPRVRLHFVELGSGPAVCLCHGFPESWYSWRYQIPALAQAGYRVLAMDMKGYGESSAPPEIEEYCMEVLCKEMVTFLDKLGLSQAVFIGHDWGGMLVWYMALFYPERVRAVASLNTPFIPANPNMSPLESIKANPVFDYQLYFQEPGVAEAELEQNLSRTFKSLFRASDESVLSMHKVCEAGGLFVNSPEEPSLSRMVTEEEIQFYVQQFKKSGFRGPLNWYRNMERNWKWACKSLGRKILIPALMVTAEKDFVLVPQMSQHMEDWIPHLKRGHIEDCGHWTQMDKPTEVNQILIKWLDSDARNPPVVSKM
As to the kind of experiment: Inhibition of recombinant soluble epoxide hydrolase using PHOME as substrate after 10 mins by fluorescence assay.

The target of test [3] is T3, Peroxisome proliferator-activated receptor delta (Homo sapiens) (UniProt Q03181).
T3 sequence (whole entry): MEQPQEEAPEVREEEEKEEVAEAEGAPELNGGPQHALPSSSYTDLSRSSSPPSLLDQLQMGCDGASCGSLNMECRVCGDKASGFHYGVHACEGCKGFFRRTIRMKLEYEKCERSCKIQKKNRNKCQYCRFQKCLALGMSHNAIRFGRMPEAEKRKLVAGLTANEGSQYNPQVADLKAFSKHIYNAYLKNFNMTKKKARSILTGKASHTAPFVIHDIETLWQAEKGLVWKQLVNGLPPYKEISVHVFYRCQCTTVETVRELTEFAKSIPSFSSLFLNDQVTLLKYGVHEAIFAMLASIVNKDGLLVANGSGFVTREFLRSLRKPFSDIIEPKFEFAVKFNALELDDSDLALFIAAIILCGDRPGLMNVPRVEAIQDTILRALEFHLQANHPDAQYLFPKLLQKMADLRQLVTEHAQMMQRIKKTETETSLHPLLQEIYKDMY
The test can be described thus: Transactivation of GAL4-fused human PPARdelta ligand binding domain transfected in african green monkey COS7 cells at 10 uM by luciferase reporter gene assay relative to L-165041. It is filed as cell-based. Particulars: COS-7. A digest of the protocol:
as §1

The target in test [4] is T1, Peroxisome proliferator-activated receptor alpha (Homo sapiens). As to the kind of experiment: Transactivation of GAL4-fused human PPARalpha ligand binding domain transfected in african green monkey COS7 cells by luciferase reporter gene assay. To be noted: COS-7. It is filed as cell-based. A digest of the protocol: (§2)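 Gal4–hPPAR-LBD (α or δ) transient co-transfection with pFR-Luc and pRL-SV40 into COS7 cells seeded 30000/well. Compounds given in phenol red-free DMEM/10% FCS with 0.1% DMSO from 5 h post-transfection, overnight. Firefly over renilla luminescence, divided by DMSO control. EC50 and SD from means of ≥3 determinations by four-parameter logistic fit; triplicate wells, ≥3 independent experiments.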

Test [5] addresses T3, Peroxisome proliferator-activated receptor delta (Homo sapiens). As to the kind of experiment: Transactivation of GAL4-fused human PPARdelta ligand binding domain transfected in african green monkey COS7 cells by luciferase reporter gene assay. It counts as cell-based. Particulars: COS-7. A digest of the protocol: as §2
(In general: In a reporter assay the amount or activity of a reporter protein is the signal.)

Active and inactive are the calls of the source. No cut-off for these calls is given here.

By IC50 is commonly meant the concentration that inhibits the measured activity by half.

In the case of `O=C(NCc1ccc(Cn2cccc2C(=O)O)cc1)NC12C[C@H]3C[C@@H](C1)C[C@@H](C2)C3`, the result in test [1] and in test [3] was inactive. Besides, the half-inhibitory concentration (IC50) in test [2] was 73 nM.
On to `O=C(NCc1cccc(Cn2cccc2C(=O)O)c1)NC12C[C@H]3C[C@@H](C1)C[C@@H](C2)C3`, for which the outcome in test [1] and in test [3] was inactive. Moreover, the concentration for half-maximal inhibition (IC50) in test [2] was determined as 304 nM.
Take `CCOC(=O)c1cccn1Cc1cccc(CNC(=O)Nc2ccc(OC(F)(F)F)cc2)c1`: the outcome in test [1] and in test [3] was inactive.
As for `O=C(NCc1cccc(Cn2cccc2C(=O)O)c1)NC1CCCCC1`, the outcome in test [1] and in test [3] was inactive. The IC50 in test [2] was determined as 1920 nM.
For `O=C(NCc1ccc(Cn2cccc2C(=O)O)cc1)Nc1ccc(OC(F)(F)F)cc1`, the %max in test [4] was 90%. This compound also registered an Activity in test [1] of 67%. Moreover, the outcome in test [5] and in test [3] was inactive. The IC50 in test [2] was 258 nM.
Turning to `O=C(NCc1ccccc1Cn1cccc1C(=O)O)NC12C[C@H]3C[C@@H](C1)C[C@@H](C2)C3`, the result in test [4], in test [1], in test [5] and in test [3] was inactive.
For the compound `CCOC(=O)c1cccn1Cc1ccc(CNC(=O)Nc2ccc(OC(F)(F)F)cc2)cc1`, the outcome in test [1] and in test [3] was inactive. The IC50 in test [2] was found to be 611 nM.
Regarding `CCOC(=O)c1cccn1Cc1ccccc1CNC(=O)NC12C[C@H]3C[C@@H](C1)C[C@@H](C2)C3`, the outcome in test [1] and in test [3] was inactive. For the same compound, in test [2], the IC50 came out at 43 nM.
In the case of `O=C(NCc1ccccc1Cn1cccc1C(=O)O)Nc1ccc(OC(F)(F)F)cc1`, the %max in test [4] is 55%. This compound gave an Activity in test [1] of 38%. Besides, the outcome in test [5] and in test [3] was inactive.
With `CCOC(=O)c1cccn1Cc1cccc(CNC(=O)NC23C[C@H]4C[C@@H](C2)C[C@@H](C3)C4)c1`, the outcome in test [1] and in test [3] was inactive. Further, the IC50 in test [2] was found to be 46 nM.
As to `CCOC(=O)c1cccn1Cc1ccc(CNC(=O)NC23C[C@H]4C[C@@H](C2)C[C@@H](C3)C4)cc1`, the result in test [1] and in test [3] was inactive. Moreover, the 50% inhibitory concentration (IC50) in test [2] was 87 nM.
Take `CCOC(=O)c1cccn1Cc1cccc(CNC(=O)NC2CCCCC2)c1`: the outcome in test [1] and in test [3] was inactive. Moreover, the IC50 in test [2] stood at 27 nM.
With `CCOC(=O)c1cccn1Cc1ccc(CNC(=O)NC2CCCCC2)cc1`, the result in test [1] and in test [3] was inactive. Further, the IC50 in test [2] came out at 23 nM.
Consider `O=C(NCc1cccc(Cn2cccc2C(=O)O)c1)Nc1ccc(OC(F)(F)F)cc1`, for which the %max in test [4] was 97%. Further, the Activity in test [1] was 58%. Besides, the IC50 in test [2] was found to be 943 nM.
Turning to `CCOC(=O)c1cccn1Cc1ccccc1CNC(=O)Nc1ccc(OC(F)(F)F)cc1`, the result in test [1] and in test [3] was inactive. Also, the IC50 in test [2] worked out at 2010 nM.
Take `CCOC(=O)c1cccn1Cc1ccccc1CNC(=O)NC1CCCCC1`: the result in test [1] and in test [3] was inactive. For the same compound, the IC50 in test [2] was 39 nM.
Regarding `O=C(NCc1ccc(Cn2cccc2C(=O)O)cc1)NC1CCCCC1`, the result in test [1] and in test [3] was inactive. Besides, in test [2], the 50% inhibitory concentration (IC50) stood at 252 nM.
For the compound `O=C(NCc1ccccc1Cn1cccc1C(=O)O)NC1CCCCC1`, the outcome in test [1] and in test [3] was inactive. Moreover, the concentration for half-maximal inhibition (IC50) in test [2] is 747 nM.
